For 11 compounds, IC50, Ratio and IC90 results are on record in ChEMBL document CHEMBL1128184, “Topoisomerase II-mediated DNA cleavage by adocia- and xestoquinones from the Philippine sponge Xestospongia sp” (J Med Chem, 1995).

pIC50: −log10 of the molar value.

Assay [1] deals with XRS6. Put plainly: Cytotoxicity against CHO cell line xrs6. Format: functional, cell-based. The note with it: Cricetulus griseus. The method, boiled down:
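MTT assay on DNA double-strand-break repair-deficient CHO xrs-6 cells grown in αMEM with serum, seeded at 60 000 cells/well and allowed to attach 4 h. Drug added from DMSO stock, final DMSO 1% or less, four replicate wells per dose. Exposure 18 h, then drug-free medium. Absorbance at 540 nm, compared against DMSO-only wells to give percent growth inhibition.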

Assay [2] relates to HCT-116. Briefly: Cytotoxicity against HCT116 cells. Format: functional, cell-based. Conditions: Homo sapiens. The method, boiled down:
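HCT 116 human colon tumour cells in McCoy's medium with 10% FBS, seeded at 40 000 cells/well and allowed 4 h to attach. Drug added in DMSO (0.5%), 3 days continuous exposure, four replicate wells per dose. MTT (5 mg/mL in PBS) added for 4 h, formazan dissolved in acidic 2-propanol, A540 read against DMSO controls for percent growth inhibition.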

Assay [3] can be described thus: Ratio of BR1 IC50 to xrs-6 IC50. Format: functional. The method, boiled down: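 MTT assay run in parallel on repair-competent CHO BR1 (40 000 cells/well) and repair-deficient xrs-6 (60 000 cells/well), both in αMEM with serum. 4 h attachment, then 18 h drug exposure from DMSO (final 1% or less), then drug-free medium. Four wells per dose, A540 against DMSO controls. The ratio is the BR1 IC50 divided by the xrs-6 IC50.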

Assay [4] deals with DNA topoisomerase II (Homo sapiens) (UniProt P11388+Q02880). Briefly: In vitro inhibition of partially purified human ovarian carcinoma topoisomerase II of kDNA decatenation. Format: protein assay. The method, boiled down: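 Decatenation of kinetoplast DNA (0.2 μg) by one unit of partially purified human ovarian carcinoma topoisomerase II in 50 mM Tris-HCl pH 8.0, 120 mM KCl, 10 mM MgCl2, 1 mM ATP, 0.5 mM DTT, 30 μg/mL BSA. Compound added in DMSO. Stopped with sarkosyl stop buffer, 1% agarose/ethidium gel, UV visualization. Value is the concentration apparently inhibiting 90% of monomer-length kDNA production.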

Assay [5] has as its target T1, DNA topoisomerase 2 (Drosophila melanogaster) (UniProt P15348).
T1 sequence (whole entry): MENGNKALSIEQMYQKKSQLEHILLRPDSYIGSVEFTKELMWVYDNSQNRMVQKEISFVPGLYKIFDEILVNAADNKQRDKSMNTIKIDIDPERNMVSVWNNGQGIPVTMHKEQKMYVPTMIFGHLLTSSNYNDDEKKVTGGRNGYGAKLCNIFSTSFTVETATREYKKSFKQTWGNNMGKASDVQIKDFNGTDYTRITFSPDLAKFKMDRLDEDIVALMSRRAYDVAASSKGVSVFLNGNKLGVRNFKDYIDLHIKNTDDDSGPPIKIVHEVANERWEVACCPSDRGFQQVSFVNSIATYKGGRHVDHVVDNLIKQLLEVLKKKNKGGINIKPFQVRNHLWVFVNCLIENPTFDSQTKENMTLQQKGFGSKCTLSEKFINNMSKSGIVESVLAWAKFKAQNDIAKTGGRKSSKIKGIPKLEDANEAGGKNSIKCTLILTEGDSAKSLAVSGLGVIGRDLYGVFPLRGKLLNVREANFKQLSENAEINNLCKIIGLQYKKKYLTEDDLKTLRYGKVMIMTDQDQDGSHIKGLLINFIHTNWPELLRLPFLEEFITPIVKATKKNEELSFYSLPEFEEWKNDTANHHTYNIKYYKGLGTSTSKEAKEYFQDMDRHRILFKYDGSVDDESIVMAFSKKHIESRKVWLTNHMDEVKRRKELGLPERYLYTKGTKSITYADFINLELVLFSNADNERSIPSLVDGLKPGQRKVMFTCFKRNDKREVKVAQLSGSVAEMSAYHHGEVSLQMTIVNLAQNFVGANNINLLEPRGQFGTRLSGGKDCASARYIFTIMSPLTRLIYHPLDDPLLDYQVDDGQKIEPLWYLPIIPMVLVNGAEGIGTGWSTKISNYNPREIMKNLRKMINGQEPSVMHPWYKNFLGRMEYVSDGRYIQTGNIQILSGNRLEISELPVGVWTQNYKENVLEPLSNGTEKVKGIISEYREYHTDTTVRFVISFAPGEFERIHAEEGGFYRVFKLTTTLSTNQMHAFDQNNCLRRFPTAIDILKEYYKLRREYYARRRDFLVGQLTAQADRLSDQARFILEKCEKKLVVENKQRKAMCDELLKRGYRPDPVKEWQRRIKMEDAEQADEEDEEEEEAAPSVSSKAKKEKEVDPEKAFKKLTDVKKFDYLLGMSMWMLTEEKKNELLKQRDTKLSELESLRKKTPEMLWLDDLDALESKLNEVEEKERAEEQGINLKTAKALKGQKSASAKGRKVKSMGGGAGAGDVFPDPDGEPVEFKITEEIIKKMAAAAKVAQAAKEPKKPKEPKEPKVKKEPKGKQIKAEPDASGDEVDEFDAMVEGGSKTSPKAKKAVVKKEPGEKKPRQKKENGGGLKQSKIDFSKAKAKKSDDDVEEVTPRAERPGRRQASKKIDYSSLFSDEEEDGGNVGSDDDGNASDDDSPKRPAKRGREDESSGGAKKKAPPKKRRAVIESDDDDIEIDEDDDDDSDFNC
Briefly: Inhibition of commercially obtained pure Drosophila Topoisomerase II in catalytic DNA unwinding. The method, boiled down: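 Relaxation assay with supercoiled pBR322 (0.5 μg) and pure Drosophila topoisomerase II at 3 units per reaction. Buffer: 50 mM Tris-HCl pH 8.0, 120 mM KCl, 10 mM MgCl2, 1 mM ATP, 0.5 mM DTT, 30 μg/mL BSA. Drug added in DMSO.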

Broadly, the pIC50 is −log10 of the IC50, conventionally taken in molar units. One may read the IC90 as the point of the concentration-response curve where the effect stands at 90%. The low end stands for greater potency, the high end for weaker potency.

For `C[C@@]12CCCc3coc(c31)C(=O)c1cc3c(cc12)C(=O)C(=O)C(Cl)=C3O`, the pIC50 is 4.57 in assay [1] and 4.48 in assay [2]. For the same compound, in assay [3], the Ratio was determined as 4.5.
Take `COC1=CC(=O)c2cc3c(cc2C1=O)C(=O)c1occ2c1[C@@]3(C)CCC2`: the results for the pIC50 in assay [1] and in assay [2] were 5.37 and 4.55, respectively. Further, in assay [3], the Ratio was found to be 3.
In the same order, the values of `C[C@@]12CCCc3coc(c31)C(=O)c1cc3c(cc12)C(=O)C(Cl)=C(O)C3=O` are 4.57, 4.48 and 4.5.
Consider `C[C@@]12CCCc3coc(c31)C(=O)c1cc3c(cc12)C(=O)C1=C(NCCS1(=O)=O)C3=O` [ADOCIAQUINONE B], for which the pIC50 in assay [1] is 4.64; in assay [2] it was 4.68. Further, the 90% effect concentration (IC90) in assay [4] was less than 11 µM; in assay [5], 78 µM. The Ratio in assay [3] stood at 3.
As to `C[C@@]12CCCc3coc(c31)C(=O)c1cc3c(cc12)C(=O)C=C(NCCS(=O)(=O)O)C3=O`, the pIC50 in assay [1] was less than 3.54; in assay [2] it was less than 3.84.
In turn, `COc1cc([C@@H]2c3cc4c(cc3[C@@H](O[C@@H]3O[C@@H]5CO[C@@H](C)O[C@H]5[C@H](O)[C@H]3O)[C@H]3COC(=O)[C@H]23)OCO4)cc(OC)c1O` [ETOPOSIDE] gave a pIC50 in assay [1] of 6.85. The concentration for an effect of 90% (IC90) in assay [5] was 85 µM. Also, in assay [3], the Ratio was determined as 7.
Consider `C[C@@]12CCCc3coc(c31)C(=O)c1cc3c(cc12)C(=O)C1=NCCS(=O)(=O)C1=C3O` [ADOCIAQUINONE A], for which the pIC50 is 4.11 in assay [1] and 4.62 in assay [2]. The Ratio in assay [3] was determined as 3.
Regarding `O=C1c2c(O)ccc(O)c2C(=O)c2c(NCCNCCO)ccc(NCCNCCO)c21` [MITOXANTRONE], the negative logarithm of the IC50 (pIC50) in assay [1] was 9.00. Moreover, in assay [5], the IC90 stood at 56 µM.
With `C[C@@]12CCCc3coc(c31)C(=O)c1cc3c(cc12)C(=O)/C(=N/CCS(=O)(=O)O)C=C3O`, the pIC50 in assay [1] was less than 3.54; in assay [2], less than 3.84.
Regarding `COC1=CC(=O)c2cc3c(cc2C1=O)[C@]1(C)CCCc2coc(c21)C3=O`, the negative-log IC50 (pIC50) in assay [1] is 5.37; in assay [2], 4.55. Also, the Ratio in assay [3] was found to be 3.
In assay [1], `COc1cc(NS(C)(=O)=O)ccc1Nc1c2ccccc2nc2ccccc12` [AMSACRINE] gave a negative-log IC50 (pIC50) of 6.62. Besides, the Ratio in assay [3] stood at 4.
